What was measured:
[1] = Concentration required to cause 50% relaxation of maximal contraction in circumferential rabbit aorta strips in response to KCl (100 mM); type: functional, tissue-based, Oryctolagus cuniculus; details: Oryctolagus cuniculus, Aorta
[2] = target: T1, Voltage-gated L-type calcium channel (Rattus norvegicus, UniProt P22002+Q02485+P27732); assay: Percentage decrease in blood pressure at a dose of 135 uM/kg for 0-6 h in spontaneously hypertensive rats.; type: functional, tissue-based
Summary of the method: (§1)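 Spontaneously hypertensive rats, n = 5, given 135 µmol/kg orally; systolic pressure recorded directly; maximum percent fall from predrug control noted within 0-6, 6-12 and 12-18 h windows after dosing; mean of five rats.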

[3] = target: T1, Voltage-gated L-type calcium channel; assay: Percentage decrease in blood pressure at a dose of 135 uM/kg for 12-18 hr in spontaneously hypertensive rats.; type: functional, tissue-based; summary of the method: as §1
[4] = target: T1, Voltage-gated L-type calcium channel; assay: Percentage decrease in blood pressure at a dose of 135 uM/kg for 6-12 hr in spontaneously hypertensive rats.; type: functional, tissue-based; summary of the method: as §1
[5] = Partition coefficient (logP); type: physicochemical; details: octanol/water
[6] = target: T1, Voltage-gated L-type calcium channel; assay: Percentage decrease in blood pressure at a dose of 135 uM/kg for 0-6 hr in spontaneously hypertensive rats.; type: functional, tissue-based; summary of the method: as §1
[7] = target: T1, Voltage-gated L-type calcium channel; assay: Percentage decrease in blood pressure at a dose of 270 umol/kg for 12-18 h in spontaneously hypertensive rats.; type: functional, tissue-based
Summary of the method: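 Spontaneously hypertensive rats, n = 5, dosed orally at 270 µmol/kg; systolic pressure recorded directly; maximum percent fall from predrug control within the 12-18 h window after dosing; mean of five rats.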

Structure (SMILES)	IC50 [1] [µM]	Decrease in blood pressure [2] [%]	Decrease in blood pressure [3] [%]	Decrease in blood pressure [4] [%]	logP [5]	Decrease in blood pressure [6] [%]	Decrease in blood pressure [7] [%]
COc1ccc([C@@H]2Cc3c(cccc3C(F)(F)F)N(CCN(C)C)C(=O)[C@@H]2Cc2ccccc2)cc1	0.79	14	6	8	5.2	–	–
COc1ccc([C@@H]2Cc3cc(OC(F)F)ccc3N(CCN(C)C)C(=O)[C@@H]2OC(C)=O)cc1	0.96	12	16	13	1.8	–	–
COc1ccc([C@@H]2Cc3c(C(=O)O)cccc3N(CCN(C)C)C(=O)[C@@H]2OC(C)=O)cc1	> 30	8	10	9	-4.1	–	–
COc1ccc([C@@H]2Cc3cc(Sc4ccccc4)ccc3N(CCN(C)C)C(=O)[C@@H]2OC(C)=O)cc1	0.69	15	19	17	3.8	–	–
COc1ccc([C@@H]2Cc3c(cccc3C(F)(F)F)N(CCN(C)C(C)=O)C(=O)[C@@H]2OC(C)=O)cc1	4.5	–	5	1	–	2	–
COc1ccc([C@@H]2Cc3cc(C(F)(F)F)ccc3N(CCN(C)C)C(=O)[C@@H]2NC(C)=O)cc1	9.2	12	10	12	1.6	–	–
COc1ccc([C@@H]2Cc3cc(Cl)ccc3N(CCN(C)C)C(=O)[C@@H]2OC(C)=O)cc1	–	13	–	14	2.2	–	18
COc1ccc([C@@H]2Cc3c(cccc3[N+](=O)[O-])N(CCN(C)C)C(=O)[C@@H]2OC(C)=O)cc1	0.37	16	14	12	1.7	–	–
CNC(=O)Oc1ccc2c(c1)C[C@@H](c1ccc(OC)cc1)[C@@H](OC(C)=O)C(=O)N2CCN(C)C	0.31	7	12	10	0.31	–	–
CC[C@H]1C(=O)N(CCN(C)C)c2cccc(C(F)(F)F)c2C[C@H]1c1ccc(OC)cc1	0.012	21	15	19	4.3	–	–
COc1ccc([C@@H]2Cc3cc(C(F)(F)F)ccc3N(CCN(C)C)C(=O)[C@@H]2SC(C)=O)cc1	0.068	13	23	18	3.4	–	–
COc1ccc([C@@H]2Cc3c(C(N)=O)cccc3N(CCN(C)C)C(=O)[C@@H]2OC(C)=O)cc1	> 30	13	12	12	-1	–	–
COc1ccc([C@@H]2Cc3cc(OCc4ccccc4)ccc3N(CCN(C)C)C(=O)[C@@H]2OC(C)=O)cc1	0.73	8	11	10	3.4	–	–
COc1ccc([C@@H]2Cc3c(ccc(Br)c3OC)N(CCN(C)C)C(=O)[C@@H]2OC(C)=O)cc1	0.58	18	11	12	2.4	–	–
COc1ccc([C@@H]2Cc3cc(SC(C)(C)C)ccc3N(CCN(C)C)C(=O)[C@@H]2OC(C)=O)cc1	9	10	14	11	3.6	–	–
COc1ccc([C@@H]2Cc3c(C#N)cccc3N(CCN(C)C)C(=O)[C@@H]2OC(C)=O)cc1	0.12	9	9	7	1.3	–	–
COc1ccc([C@H]2CC(=O)N(CCN(C)C)c3cccc(C(F)(F)F)c3C2)cc1	1.1	2	3	3	3.1	–	–
COc1ccc([C@@H]2Cc3cc(Oc4ccccc4)ccc3N(CCN(C)C)C(=O)[C@@H]2OC(C)=O)cc1	0.44	16	16	12	3.1	–	–
COc1ccc([C@@H]2Cc3cc(OC(=O)C(C)(C)C)ccc3N(CCN(C)C)C(=O)[C@@H]2OC(C)=O)cc1	5.2	13	16	14	2.9	–	–
CCC[C@H]1C(=O)N(CCN(C)C)c2cccc(C(F)(F)F)c2C[C@H]1c1ccc(OC)cc1	0.95	14	24	19	4.9	–	–
COc1ccc([C@@H]2Cc3cc(C(F)(F)F)ccc3N(CCN(C)C)C(=O)[C@@H]2OC(C)=O)cc1	1.9	19	18	19	2.8	–	–
COc1ccc([C@@H]2Cc3ccccc3N(CCN(C)C)C(=O)[C@@H]2C)cc1	1.1	6	8	4	2.5	–	–

— ChEMBL document CHEMBL1125383, “Benzazepinone calcium channel blockers. 4. Structure-activity overview and intracellular binding site” (J Med Chem, 1992)
